From ChEMBL document CHEMBL4627281, “A small molecule inhibitor of PCSK9 that antagonizes LDL receptor binding via interaction with a cryptic PCSK9 binding groove” (Bioorg Med Chem, 2020)
Calls of active or inactive are those of the source. The rule behind the calls is not given here.

Experiments:
Mus musculus [1] = test: Effect on total triglyceride level in C57BL/6 mouse at 3.28 to 16.4 mg/kg/day, sc administered daily for 14 days and measured on day 15 by colorimetric method; type: ADME, organism-based; settings: in vivo, 336 h
How it was run: (§1)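 Female C57BL/6 wild-type or PCSK9−/− mice (8–16 weeks), acclimatised 7 days, 5 per group, dosed SC daily for 14 days at 3.28 or 16.4 mg/kg/day in 5% DMSO/95% saline, or vehicle alone. Blood taken into EDTA on days 0, 5, 10 and 15; plasma from 2500 g spin, stored at −20 °C. Total cholesterol and triglycerides read by colorimetric kits, PCSK9 by mouse ELISA; unpaired two-tailed t test against vehicle.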

[2] = Toxicity in C57BL/6 mouse assessed as change in behavior at 3.28 to 16.4 mg/kg/day, sc administered daily for 14 days; type: organism-based; settings: in vivo, 336 h
Mus musculus [3] = test: Antihyperlipidemic activity in PCSK9 knockout C57BL/6 mouse assessed as decrease in total cholesterol level at 16.4 mg/kg/day, sc administered daily for 14 days and measured on day 15 by colorimetric method; type: functional, organism-based; how it was run: as §1
[4] = Terminal half life in C57BL/6 mouse at 5 mg/kg, iv administered as single dose measured upto 24 hrs by LC-MS/MS analysis; type: ADME, organism-based; settings: in vivo, read-out: beta t1/2 (converted)
How it was run: (§2)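 Male C57BL/6 mice, single dose: IV 5 mg/kg in 85% saline/10% Solutol HS15/5% DMSO; SC 20 mg/kg in same vehicle; PO 20 mg/kg in 1% methylcellulose in water. About 110 µL blood taken into K2EDTA by retro-orbital puncture (terminal bleed by cardiac puncture under isoflurane) at 0.033–24 h. Plasma spun at 2000 g, 5 min, 4 °C, stored near −70 °C; n = 3 per route.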

Mus musculus [5] = test: Up regulation of PCSK9 expression in C57BL/6 mouse at 16.4 mg/kg/day, sc administered daily for 10 days measured post last dose by ELISA; type: functional, organism-based; settings: in the assay text read “for 14 days” for “for 10 days”; how it was run: as §1
[6] = molecular target: Mast/stem cell growth factor receptor Kit (Homo sapiens, UniProt P10721); test: Inhibition of recombinant human N-terminal GST-tagged c-Kit (544 to end residues) expressed in baculovirus infected Sf21 insect cells using FAM-labelled P22 peptide as substrate preincubated for 10 mins followed by substrate addition and measured after 1 hr in presence of ATP by fluorescence assay
[7] = Clearance in CD1 mouse at 0.4 mg/kg, iv administered as cassette dose measured upto 24 hrs by LC-MS/MS analysis; type: ADME, organism-based; settings: in vivo
How it was run: (§3)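 Male CD1 mice (second cassette 28–29 g, 7–8 weeks) given one IV 5-in-1 cassette at 0.4 mg/kg per compound in 5% DMAC/5% Solutol HS15/90% saline. Blood (~20 µL) into K2EDTA from the facial vein at 0.083–24 h, terminal bleed by cardiac puncture under isoflurane. Blood diluted with deionised water, stored at −80 °C, analysed by positive-ESI mass spectrometry.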

[8] = AUClast in C57BL/6 mouse at 5 mg/kg, iv administered as single dose measured upto 24 hrs by LC-MS/MS analysis; type: ADME, organism-based; parameters: dose 5 mg/kg, time < 24 hr, route intravenous; settings: in vivo; how it was run: as §2
[9] = AUClast in C57BL/6 mouse at 20 mg/kg, po administered as single dose measured upto 24 hrs by LC-MS/MS analysis; type: ADME, organism-based; parameters: dose 20 mg/kg, time < 24 hr, route oral; settings: in vivo; how it was run: as §2
[10] = AUCinfinity in CD1 mouse at 0.4 mg/kg, iv administered as cassette dose measured upto 24 hrs by LC-MS/MS analysis; type: ADME, organism-based; parameters: dose 0.4 mg/kg, route intravenous, time infinity; settings: in vivo; how it was run: as §3
[11] = Cmax in C57BL/6 mouse at 20 mg/kg, sc administered as single dose measured upto 24 hrs by LC-MS/MS analysis; type: ADME, organism-based; parameters: dose 20 mg/kg, route subcutaneous; settings: in vivo; how it was run: as §2
[12] = molecular target: Proto-oncogene tyrosine-protein kinase Src (Homo sapiens, UniProt P12931); test: Inhibition of recombinant human full-length N-terminal GST-tagged SRC (1 to 536 residues) expressed in baculovirus expression system using FAM-labelled P4 peptide as substrate preincubated for 10 mins followed by substrate addition and measured after 1 hr in presence of ATP by fluorescence assay
[13] = AUClast in CD1 mouse at 0.4 mg/kg, iv administered as cassette dose measured upto 24 hrs by LC-MS/MS analysis; type: ADME, organism-based; parameters: time < 24 hr, dose 0.4 mg/kg, route intravenous; settings: in vivo; how it was run: as §3
[14] = molecular target: Proprotein convertase subtilisin/kexin type 9 (Homo sapiens) (UniProt Q8NBP7); test: Binding affinity to biotinylated recombinant human PCSK9 at 0.8 to 1.6 uM incubated for 2 mins followed by further incubation for 10 mins by biolayer interferometry
How it was run: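 Biolayer interferometry: biotinylated PCSK9 (27 µg/mL) loaded onto a Super Streptavidin biosensor and blocked with biocytin. Compound (0.2–25.6 µM) associated for 2 min, then dissociated for 10 min. Background signal subtracted to remove non-specific binding.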

Mus musculus [15] = test: Antihyperlipidemic activity in C57BL/6 mouse assessed as decrease in total cholesterol level at 3.28 mg/kg/day, sc administered daily for 14 days and measured on day 15 by colorimetric method; type: functional, organism-based; how it was run: as §1
[16] = AUClast in C57BL/6 mouse at 20 mg/kg, sc administered as single dose measured upto 24 hrs by LC-MS/MS analysis; type: ADME, organism-based; parameters: dose 20 mg/kg, time < 24 hr, route subcutaneous; settings: in vivo; how it was run: as §2
[17] = Time at which plasma concentration exceeds in vitro IC50 for inhibition of recombinant human His-tagged PCSK9 interaction with recombinant LDLR AB domain (unknown origin) in C57BL/6 mouse at 20 mg/kg, sc administered as single dose; type: organism-based; settings: in vivo
[18] = Cmax in C57BL/6 mouse at 20 mg/kg, po administered as single dose measured upto 24 hrs by LC-MS/MS analysis; type: ADME, organism-based; parameters: dose 20 mg/kg, route oral; settings: in vivo; how it was run: as §2
[19] = tested on: PCSK9/LDLR (Homo sapiens), Q8NBP7+P01130 [D374Y]; test: Inhibition of PCSK9 D374Y mutant (unknown origin) and LDLR protein-protein interaction in human PBMC assessed as increase in LDLR expression on lymphocyte surface at 0.1 to 0.4 uM measured after 4 hrs by flow cytometry analysis; type: cell-based
How it was run: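 PBMCs from healthy donors, frozen and then thawed, plated at 2 × 10^5 per well in RPMI with 10 mM HEPES, 1 mM pyruvate and 0.5% FCS for 2 h at 37 °C. Treated 4 h with or without 600 ng/mL PCSK9-D374Y plus compound. Cells stained 20 min at room temperature with APC-conjugated anti-LDLR; at least 5 × 10^3 gated lymphocytes read by flow cytometry. Values as % of PCSK9-free vehicle; triplicates, t test.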

PCSK9/LDLR = PCSK9/LDLR (Homo sapiens, UniProt Q8NBP7); test: Inhibition of recombinant human His-tagged PCSK9 interaction with recombinant LDLR AB domain (unknown origin) measured after 3 hrs by horseradish peroxidase-coupled TMB substrate based spectrophotometry; type: protein assay
How it was run: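 ELISA plates pre-coated with LDLR-EGF-AB domain. Compounds serially diluted from 10 mM DMSO stocks in reaction buffer, with 7 ng His-tagged human PCSK9 added, 3 h at room temperature with shaking. Binding detected with biotinylated anti-His antibody (1 h), then HRP-streptavidin (20 min), then substrate (15 min); absorbance read at 450/540 nm. IC50 taken from the % inhibition curve.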

[20] = Plasma concentration in C57BL/6 mouse at 20 mg/kg, sc administered as single dose measured after 24 hrs by LC-MS/MS analysis; type: ADME, organism-based; how it was run: as §2

Chain of Mast/stem cell growth factor receptor Kit (P10721 whole entry): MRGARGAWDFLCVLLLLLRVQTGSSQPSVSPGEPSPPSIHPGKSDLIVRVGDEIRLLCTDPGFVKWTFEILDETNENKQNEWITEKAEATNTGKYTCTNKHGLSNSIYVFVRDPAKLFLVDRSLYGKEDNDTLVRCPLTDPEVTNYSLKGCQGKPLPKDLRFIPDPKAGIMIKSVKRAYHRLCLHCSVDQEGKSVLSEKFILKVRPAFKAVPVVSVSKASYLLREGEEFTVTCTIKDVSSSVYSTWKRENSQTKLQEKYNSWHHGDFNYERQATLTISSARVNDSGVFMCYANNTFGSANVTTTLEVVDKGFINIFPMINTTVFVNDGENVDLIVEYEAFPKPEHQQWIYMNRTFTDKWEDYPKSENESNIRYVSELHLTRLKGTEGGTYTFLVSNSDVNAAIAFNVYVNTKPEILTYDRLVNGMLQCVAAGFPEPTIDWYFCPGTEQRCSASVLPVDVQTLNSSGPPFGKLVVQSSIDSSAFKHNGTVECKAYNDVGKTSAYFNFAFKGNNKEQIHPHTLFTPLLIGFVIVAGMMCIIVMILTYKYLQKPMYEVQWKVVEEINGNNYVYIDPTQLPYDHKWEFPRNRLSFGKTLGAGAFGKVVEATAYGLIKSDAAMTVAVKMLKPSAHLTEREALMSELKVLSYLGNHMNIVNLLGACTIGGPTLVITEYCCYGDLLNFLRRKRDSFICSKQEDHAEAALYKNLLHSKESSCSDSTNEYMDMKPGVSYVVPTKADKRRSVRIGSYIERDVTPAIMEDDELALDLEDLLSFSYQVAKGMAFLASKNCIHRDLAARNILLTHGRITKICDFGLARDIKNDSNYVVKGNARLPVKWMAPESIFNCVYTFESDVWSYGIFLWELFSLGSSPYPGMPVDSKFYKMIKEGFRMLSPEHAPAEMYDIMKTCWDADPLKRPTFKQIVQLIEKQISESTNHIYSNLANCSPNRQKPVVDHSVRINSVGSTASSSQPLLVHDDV
Chain of Proprotein convertase subtilisin/kexin type 9 (Homo sapiens) (Q8NBP7 31-152 limits assumed): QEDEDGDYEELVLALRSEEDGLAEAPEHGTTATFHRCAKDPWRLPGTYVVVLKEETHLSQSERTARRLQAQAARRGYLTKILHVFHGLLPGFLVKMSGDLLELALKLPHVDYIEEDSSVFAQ
Chain of Proprotein convertase subtilisin/kexin type 9 (Homo sapiens) (Q8NBP7 153-692 limits assumed): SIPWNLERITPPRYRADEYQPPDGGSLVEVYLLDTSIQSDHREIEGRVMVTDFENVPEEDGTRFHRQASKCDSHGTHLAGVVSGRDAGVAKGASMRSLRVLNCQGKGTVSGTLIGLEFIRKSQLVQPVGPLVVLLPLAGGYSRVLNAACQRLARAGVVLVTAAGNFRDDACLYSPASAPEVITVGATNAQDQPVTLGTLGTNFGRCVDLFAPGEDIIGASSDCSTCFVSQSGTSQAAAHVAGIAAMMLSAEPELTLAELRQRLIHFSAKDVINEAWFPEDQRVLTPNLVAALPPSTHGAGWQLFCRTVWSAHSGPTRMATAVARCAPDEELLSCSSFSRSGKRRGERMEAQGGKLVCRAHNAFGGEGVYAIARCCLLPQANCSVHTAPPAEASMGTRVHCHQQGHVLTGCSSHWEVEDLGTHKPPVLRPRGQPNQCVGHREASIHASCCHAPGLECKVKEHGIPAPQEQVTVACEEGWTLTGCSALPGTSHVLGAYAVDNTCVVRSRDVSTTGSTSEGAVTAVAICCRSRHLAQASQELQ
Chain of PCSK9/LDLR (Q8NBP7 31-152 limits assumed): as the sequence (Q8NBP7 31-152 limits assumed) above
Chain of PCSK9/LDLR (Q8NBP7 153-692 limits assumed): as the sequence (Q8NBP7 153-692 limits assumed) above
Chain of PCSK9/LDLR (P01130 22-860 partner limits assumed): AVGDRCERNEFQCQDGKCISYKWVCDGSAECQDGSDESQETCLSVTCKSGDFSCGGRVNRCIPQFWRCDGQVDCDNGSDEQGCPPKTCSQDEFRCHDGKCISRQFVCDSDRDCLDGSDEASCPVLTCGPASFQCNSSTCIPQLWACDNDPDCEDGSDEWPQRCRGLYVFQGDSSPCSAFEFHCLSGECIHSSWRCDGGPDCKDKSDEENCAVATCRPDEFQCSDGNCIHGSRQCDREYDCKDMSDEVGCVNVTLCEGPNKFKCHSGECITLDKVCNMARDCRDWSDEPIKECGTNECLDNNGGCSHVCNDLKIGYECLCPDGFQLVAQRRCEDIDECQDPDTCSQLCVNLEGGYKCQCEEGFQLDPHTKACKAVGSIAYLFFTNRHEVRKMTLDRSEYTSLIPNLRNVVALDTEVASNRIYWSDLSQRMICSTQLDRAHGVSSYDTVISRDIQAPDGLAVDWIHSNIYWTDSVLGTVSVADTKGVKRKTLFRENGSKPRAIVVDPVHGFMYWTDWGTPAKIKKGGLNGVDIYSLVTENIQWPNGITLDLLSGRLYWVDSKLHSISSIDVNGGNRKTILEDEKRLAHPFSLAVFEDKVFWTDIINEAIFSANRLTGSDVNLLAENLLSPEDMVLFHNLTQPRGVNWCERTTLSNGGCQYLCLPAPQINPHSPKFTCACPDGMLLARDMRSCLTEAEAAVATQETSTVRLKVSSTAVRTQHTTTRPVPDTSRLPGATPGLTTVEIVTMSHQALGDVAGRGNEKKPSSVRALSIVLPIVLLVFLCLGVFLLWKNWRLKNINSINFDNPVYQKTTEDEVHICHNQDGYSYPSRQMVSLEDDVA
Chain of Proto-oncogene tyrosine-protein kinase Src (P12931 2-536 limits assumed): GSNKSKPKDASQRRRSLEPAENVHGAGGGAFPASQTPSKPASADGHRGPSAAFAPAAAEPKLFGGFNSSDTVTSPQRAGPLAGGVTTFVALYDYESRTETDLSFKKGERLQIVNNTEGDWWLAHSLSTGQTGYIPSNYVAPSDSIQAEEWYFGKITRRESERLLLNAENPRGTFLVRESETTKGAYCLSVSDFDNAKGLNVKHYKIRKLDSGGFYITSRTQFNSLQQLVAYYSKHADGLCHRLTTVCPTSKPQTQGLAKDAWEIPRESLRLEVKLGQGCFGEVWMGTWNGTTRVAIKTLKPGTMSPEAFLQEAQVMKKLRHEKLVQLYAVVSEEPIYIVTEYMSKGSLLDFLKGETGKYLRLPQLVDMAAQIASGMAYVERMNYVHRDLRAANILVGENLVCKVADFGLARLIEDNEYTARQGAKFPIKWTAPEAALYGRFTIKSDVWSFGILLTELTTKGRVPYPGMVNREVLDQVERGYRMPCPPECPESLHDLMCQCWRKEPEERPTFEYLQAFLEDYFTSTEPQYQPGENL

half-life [4]: 9.86 h
IC50 [6]: > 10 µM
clearance [7]: 5 mL/min/kg
AUC(0-t) at 24 h [8]: 4380 ng·h/mL
AUC(0-t) at 24 h [9]: 92.3 ng·h/mL
AUC(0-inf) [10]: 1470 ng·h/mL
Cmax [11]: 2210 ng/mL
IC50 [12]: > 10 µM
AUC(0-t) at 24 h [13]: 722 ng·h/mL
Activity [14]: Active
AUC(0-t) at 24 h [16]: 16100 ng·h/mL
T>IC50 [17]: >= 16 hr
Cmax [18]: 52.6 ng/mL
inhibition [19]: inactive
IC50 (PCSK9/LDLR): 0.537 µM
concentration at 24 h [20]: 93 nM
Structure (SMILES): Cc1cn(-c2cc(CN3CCC[C@H](N)C3)cc(NC(=O)c3ccc(C)c(Oc4ccccc4)c3)c2)cn1
Activity (Mus musculus [1]): Non-Toxic
Activity [2]: Non-Toxic
Activity (Mus musculus [3]): inactive
Activity (Mus musculus [5]): Active
Activity (Mus musculus [15]): inactive
